From ChEMBL document CHEMBL1130202, “Biologically active heteroarotinoids exhibiting anticancer activity and decreased toxicity” (J Med Chem, 1997)
Activity calls are given as the source filed them. The calls are words filed in the database; no cut-off is given here.

Assays:
Mus musculus [1] = species: Mus musculus; assay: Skin scaling in mice at mid dose 1 with Hypervitaminosis; 0/16; format: functional, organism-based
Mus musculus [2] = species: Mus musculus; assay: Mortality rate in mice in mid dose 1; format: functional
In short: (§1)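 Male B6D2F1 mice given compound daily by gavage in corn oil at the stated dose levels, with corn oil vehicle controls. Deaths counted as animals found dead or sacrificed moribund, with day(s) of death recorded. Heteroarotinoid groups ran to day 65 and low-dose reference groups to day 25.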

Mus musculus [3] = species: Mus musculus; assay: Skin scaling in mice at high dose with Hypervitaminosis; 2/16; format: functional, organism-based
Mus musculus [4] = species: Mus musculus; assay: Mortality rate in mice in low dose; format: functional; in short: as §1
Mus musculus [5] = species: Mus musculus; assay: Fracture incidence in mouse at mid dose 2; 4/8
[6] = Mortality rate in mice at 0.05 mg/kg/day; format: ADME, organism-based; conditions: mouse, in vivo; in short: as §1
Mus musculus [7] = assay: Avoiding pressure on limbs at 0.2 mg/kg/day dose in mice with hypervitaminosis; 0/16; format: functional, organism-based; conditions: Limb
Mus musculus [8] = assay: Enlarged lymph in gross pathological observations with hypervitaminosis A in mice at 0.2 mg/kg/day dose with gross observations/total number of animals in group; 16/16; format: functional, organism-based
Mus musculus [9] = assay: Average number of fractures per mouse at 0.4 mg/kg/day
Mus musculus [10] = assay: Effect of compound on adrenal to body weight ratios in mice at 0.05 mg/kg/day dose; measured on day 25
Mus musculus [11] = assay: Avoiding pressure on limbs at 0.8 mg/kg/day dose in mice hypervitaminosis; 0/16; format: functional, organism-based; conditions: Limb
Mus musculus [12] = assay: Effect of compound on adrenal to body weight ratios in mice at 0.4 mg/kg/day dose; all the animals died by day 65; format: functional, organism-based
Mus musculus [13] = assay: Avoiding pressure on limbs at 0.01 mg/kg/day dose in mice hypervitaminosis; 0/16; format: functional, organism-based; conditions: Limb
Mus musculus [14] = assay: Total dose of 10% weight loss in mice at 0.01 mg/kg/day; format: functional
Mus musculus [15] = assay: Enlarged lymph in gross pathological observations with hypervitaminosis A in mice at 0.4 mg/kg/day dose with gross observations/total number of animals in group; 12/16; format: functional, organism-based
Mus musculus [16] = assay: Average number of fractures per mouse at 0.01 mg/kg/day
Mus musculus [17] = assay: Effect of compound on right testicle to body weight ratios in mice at 0.4 mg/kg/day dose on day 65; format: functional, organism-based
Mus musculus [18] = assay: Avoiding pressure on limbs at 0.1 mg/kg/day dose in mice hypervitaminosis; 0/16; format: functional, organism-based; conditions: Limb
Mus musculus [19] = assay: Calculated 30-day maximally tolerated dose based on 10% weight loss in mice at 0.05 mg/kg/day; format: functional
Mus musculus [20] = assay: Effect of compound on adrenal to body weight ratios in mice at 0.8 mg/kg/day dose; all the animals died by day 65; format: functional, organism-based
Mus musculus [21] = assay: Skin scaling at 0.1 mg/kg/day in mice with hypervitaminosis; 14/16; format: functional, organism-based
Mus musculus [22] = assay: Enlarged spleen in Gross pathological observations with hypervitaminosis A in mice at 0.4 mg/kg/day dose with gross observations/total number of animals in group; 0/16; format: functional, organism-based
[23] = Mortality rate in mice at 0.2 mg/kg/day; range (8-19); format: ADME, organism-based; conditions: mouse, in vivo; in short: as §1
Mus musculus [24] = assay: Effect of compound on right testicle to body weight ratios in mice at 0.01 mg/kg/day dose on day 25; format: functional, organism-based
Mus musculus [25] = assay: Skin scaling at 0.8 mg/kg/day in mice with hypervitaminosis; 12/16; format: functional, organism-based
Mus musculus [26] = assay: Effect of compound on adrenal to body weight ratios in mice at 0.2 mg/kg/day dose; all the animals died by day 65; format: functional, organism-based
Mus musculus [27] = assay: Effect of compound on thymus to body weight ratios in mice at 0.2 mg/kg/day dose; all the animals died by day 65; format: functional, organism-based
In short: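 Male B6D2F1 mice were dosed daily by gavage in corn oil, with TTNPB given at 0.1–0.8 or 0.01/0.05 mg/kg/day. Thymus-to-body weight ratio (×1000) was taken at necropsy on day 65 against vehicle 1, or on day 25 for the 0.01/0.05 groups against vehicle 2. Mean ± SD of 4–8 animals, reported as % difference from vehicle.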

Mus musculus [28] = assay: Skin scaling at 0.05 mg/kg/day in mice with hypervitaminosis; 8/8; format: functional, organism-based
Mus musculus [29] = assay: Enlarged spleen in Gross pathological observations with hypervitaminosis A at 0.8 mg/kg/day dose with gross observations/total number of animals in group; 0/16; format: functional, organism-based
Mus musculus [30] = species: Mus musculus; assay: Effect of compound on serum Alkaline phosphatase levels in mice at low dose on day 36; format: functional
In short: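 Male B6D2F1 mice dosed daily by oral gavage in corn oil at low, mid 1, mid 2 or high dose. Blood sampled on set days (8, 29, 36, 65) for clinical chemistry, serum alkaline phosphatase and triglycerides. Group mean ± SD reported as % relative to vehicle 1; significance p < 0.05 versus corn oil vehicle.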

Mus musculus [31] = species: Mus musculus; assay: Effect of compound on right testicle to body weight ratios in mice at high dose on day 65; all the animals died by day 65; format: functional, organism-based
In short: (§2)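 Male B6D2F1 mice dosed daily by gavage with compound in corn oil; vehicle 1 (corn oil) controls run to termination on day 65. Low, mid 1, mid 2 and high dose groups, with dosage increases partway through the study. Organ-to-body weight ratios (×1000) taken at necropsy on day 65, reported as mean ± SD for 4 to 8 animals and as % difference from vehicle.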

Mus musculus [32] = species: Mus musculus; assay: Effect of compound on white blood cells levels in mice at low dose on day 65; format: functional
In short: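 Male B6D2F1 mice were gavaged daily with compound in corn oil at low, mid 1, mid 2 or high dose. Serum triglycerides and circulating white blood cells were measured on the stated day (8, 29, 36, 65). Values are group mean ± SD expressed as % relative to corn-oil vehicle, with significance at p ≤ 0.05.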

Mus musculus [33] = species: Mus musculus; assay: Effect of compound on Spleen to body weight ratios in mice at high dose on day 65; all the animals died by day 65; format: functional, organism-based; in short: as §2
Mus musculus [34] = species: Mus musculus; assay: Fracture incidence in mouse at low dose; 2/8
Mus musculus [35] = species: Mus musculus; assay: Compound toxicity determined by total dose to termination (day 25/65) in low dose; format: functional
In short: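 Male B6D2F1 mice given daily oral gavage in corn oil; dosages increased during the study (day 30 or day 51 depending on compound). Cumulative dose in mg/kg administered up to termination (day 65, or day 25 for TTNPB 0.01/0.05 mg/kg/day groups).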

Mus musculus [36] = species: Mus musculus; assay: Enlarged lymph in gross pathological observations in mice with hypervitaminosis A at mid dose 2 with gross observations/total number of mice in group; 8/16; format: functional, organism-based
Mus musculus [37] = species: Mus musculus; assay: Fracture incidence in mouse at mid dose 2; 6/7
Mus musculus [38] = species: Mus musculus; assay: Enlarged spleen in Gross pathological observations in mice with hypervitaminosis A at mid dose 1 with gross observations/total number of mice in group; 0/16; format: functional, organism-based
Mus musculus [39] = species: Mus musculus; assay: Fracture incidence in mouse at high dose; 2/8
Mus musculus [40] = species: Mus musculus; assay: Enlarged lymph in gross pathological observations in mice with hypervitaminosis A at mid dose 1 with gross observations/total number of mice in group; 0/16; format: functional, organism-based
Mus musculus [41] = species: Mus musculus; assay: Alopecia in mice observed at mid dose 2 with Hypervitaminosis; 1/16; format: functional, organism-based

## CC(/C=C/C=C(\C)c1ccc2c(c1)C(C)(C)CCO2)=C\C(=O)O
Mus musculus [1]
  Activity: inactive
Mus musculus [2]
  Mortality: 0 day of death
Mus musculus [3]
  Activity: inactive
Mus musculus [4]
  Mortality: 0 day of death
Mus musculus [5]
  Activity: Weak activity

## C/C(=C\c1ccc(C(=O)O)cc1)c1ccc2c(c1)C(C)(C)CCC2(C)C
[6]
  Mortality: 3 day of death
Mus musculus [7]
  Activity: inactive
Mus musculus [8]
  Activity: Active
Mus musculus [9]
  Activity: 0.4
Mus musculus [10]
  Activity: Toxic
Mus musculus [11]
  Activity: inactive
Mus musculus [12]
  Activity: Toxic
Mus musculus [13]
  Activity: inactive
Mus musculus [14]
  Dose: >0.25 mg/kg
Mus musculus [15]
  Activity: Active
Mus musculus [16]
  Activity: 0.1
Mus musculus [17]
  Activity: Toxic
Mus musculus [18]
  Activity: inactive
Mus musculus [19]
  Max tolerated dose: 0.001 mg/kg
Mus musculus [20]
  Activity: Toxic
Mus musculus [21]
  Activity: Active
Mus musculus [22]
  Activity: inactive
[23]
  Mortality: 6 day of death
Mus musculus [24]
  Activity: Toxic
Mus musculus [25]
  Activity: Active
Mus musculus [26]
  Activity: Toxic
Mus musculus [27]
  Activity: Toxic
Mus musculus [28]
  Activity: Active
Mus musculus [29]
  Activity: inactive

## C/C(=C\c1ccc(C(=O)O)cc1)c1ccc2c(c1)C(C)(C)CCO2
Mus musculus [30]
  Activity: 77.4
Mus musculus [31]
  Activity: Toxic
Mus musculus [32]
  Activity: 4.27
Mus musculus [33]
  Activity: Toxic
Mus musculus [34]
  Activity: Weak activity
Mus musculus [35]
  Total dose: 147.1 mg/kg
Mus musculus [36]
  Activity: Weak activity
Mus musculus [37]
  Activity: Active

## CC(/C=C/C=C(\C)c1ccc2c(c1)C(C)(C)CCS2)=C\C(=O)O
Mus musculus [38]
  Activity: inactive
Mus musculus [39]
  Activity: Weak activity
Mus musculus [40]
  Activity: inactive
Mus musculus [41]
  Activity: inactive
